In ChEMBL document CHEMBL1142459, “Design and synthesis of a novel series of pyranonaphthoquinones as topoisomerase II catalytic inhibitors” (J Med Chem, 2008):
The source made the active and inactive calls. No cut-off for these calls is given here.

Legend:
[1] = target: DNA topoisomerase 2-alpha (Homo sapiens) (UniProt P11388); test: Inhibition of human topoisomerase 2 alpha-mediated Crithidia fasciculate kDNA decatenation at 100 uM
[2] = target: DNA topoisomerase 2-alpha (Homo sapiens) (UniProt P11388); test: Inhibition of human topoisomerase 2 alpha-mediated bacterial plasmid DNA relaxation assessed as pRYG negative supercoiled form at 100 uM
[3] = target: DNA topoisomerase 2-alpha (Homo sapiens) (UniProt P11388); test: Inhibition of human topoisomerase 2 alpha-mediated bacterial plasmid DNA relaxation assessed as pRYG negative supercoiled form added 100 uM after relaxation
Nucleic Acid = test: DNA intercalative activity assessed retardation in migration of negatively supercoiled small circular Escherichia coli pBSKS in agarose gel electrophoresis at 100 uM; format: nucleic-acid assay
Summary of the method: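 250 ng negatively supercoiled pBSKS incubated 10 min at 37 °C with compound at 100 µM in 1% (v/v) DMSO; ethidium bromide 1 µg/mL as intercalator control. Run on 1% agarose in 1× TBE without ethidium bromide at 0.5 V/cm (low field); retardation of migration scored.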

DNA topoisomerase 2-alpha (Homo sapiens), sequence (P11388 whole entry): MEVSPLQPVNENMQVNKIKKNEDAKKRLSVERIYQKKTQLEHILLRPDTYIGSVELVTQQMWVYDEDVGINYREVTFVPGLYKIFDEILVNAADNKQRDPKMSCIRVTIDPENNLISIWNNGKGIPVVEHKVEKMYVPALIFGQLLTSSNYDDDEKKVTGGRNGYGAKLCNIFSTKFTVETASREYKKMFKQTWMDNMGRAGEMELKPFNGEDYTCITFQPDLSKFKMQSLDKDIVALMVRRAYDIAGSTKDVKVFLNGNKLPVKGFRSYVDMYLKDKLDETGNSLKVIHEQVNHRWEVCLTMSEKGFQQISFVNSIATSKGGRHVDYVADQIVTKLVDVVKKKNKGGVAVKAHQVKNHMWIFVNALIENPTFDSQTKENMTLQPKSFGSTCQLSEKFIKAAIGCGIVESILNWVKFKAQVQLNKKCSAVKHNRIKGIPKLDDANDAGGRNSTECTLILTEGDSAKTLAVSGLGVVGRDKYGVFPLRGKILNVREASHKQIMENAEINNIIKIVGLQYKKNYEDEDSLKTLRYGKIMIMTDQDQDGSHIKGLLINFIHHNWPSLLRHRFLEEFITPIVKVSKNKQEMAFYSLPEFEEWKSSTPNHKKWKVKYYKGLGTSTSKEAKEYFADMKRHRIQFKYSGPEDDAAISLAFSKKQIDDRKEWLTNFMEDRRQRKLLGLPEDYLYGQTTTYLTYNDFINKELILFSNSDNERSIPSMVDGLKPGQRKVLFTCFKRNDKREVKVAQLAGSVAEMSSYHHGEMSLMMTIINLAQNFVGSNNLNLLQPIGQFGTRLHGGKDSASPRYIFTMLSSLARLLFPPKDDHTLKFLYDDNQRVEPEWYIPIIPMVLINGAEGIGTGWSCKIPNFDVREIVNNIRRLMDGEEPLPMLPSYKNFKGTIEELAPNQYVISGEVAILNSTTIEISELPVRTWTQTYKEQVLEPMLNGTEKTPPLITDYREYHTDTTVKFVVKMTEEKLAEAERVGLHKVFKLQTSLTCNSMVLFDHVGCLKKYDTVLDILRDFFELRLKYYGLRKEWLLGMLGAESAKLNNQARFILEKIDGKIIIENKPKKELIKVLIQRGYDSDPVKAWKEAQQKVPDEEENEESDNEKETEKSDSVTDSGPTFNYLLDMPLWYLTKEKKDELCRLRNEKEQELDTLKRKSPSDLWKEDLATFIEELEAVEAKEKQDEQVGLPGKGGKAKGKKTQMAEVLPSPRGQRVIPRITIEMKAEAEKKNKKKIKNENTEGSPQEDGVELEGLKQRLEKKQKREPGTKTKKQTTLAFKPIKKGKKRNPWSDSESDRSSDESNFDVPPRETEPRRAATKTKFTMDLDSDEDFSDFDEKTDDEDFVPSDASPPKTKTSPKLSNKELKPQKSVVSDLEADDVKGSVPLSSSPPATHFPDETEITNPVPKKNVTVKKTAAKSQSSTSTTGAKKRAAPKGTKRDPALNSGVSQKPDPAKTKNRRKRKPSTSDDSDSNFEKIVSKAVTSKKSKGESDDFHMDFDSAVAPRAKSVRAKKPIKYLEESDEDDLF

| SMILES | Activity [1] | Activity [2] | Activity [3] | Activity (Nucleic Acid) |
| --- | --- | --- | --- | --- |
| COc1ccc2c(c1)OC[C@@H]1[C@H]2C2=C(OC1(C)C)C(=O)c1ccccc1C2=O | Active | Active | inactive | inactive |
| CC[n+]1c(-c2ccccc2)c2cc(N)ccc2c2ccc(N)cc21 | – | – | – | Active |
| COc1cc([C@@H]2c3cc4c(cc3[C@@H](O[C@@H]3O[C@@H]5CO[C@@H](C)O[C@H]5[C@H](O)[C@H]3O)[C@H]3COC(=O)[C@H]23)OCO4)cc(OC)c1O | – | inactive | Active | inactive |
| CC1(C)OC2=C(C(=O)c3ccccc3C2=O)[C@H]2c3cc(Br)ccc3OC[C@H]21 | Active | Active | inactive | inactive |
| C[C@@H]1CC[C@H]2[C@H]1C1=C(OC2(C)C)C(=O)c2ccccc2C1=O | inactive | inactive | inactive | inactive |
| C[C@@H]1CC[C@@H]2[C@@H](C1)C1=C(OC2(C)C)C(=O)c2ccccc2C1=O | inactive | inactive | inactive | inactive |
| CC1(C)OC2=C(C(=O)C(=O)c3ccccc32)[C@@H]2c3cc(Br)ccc3OC[C@@H]21 | Active | Active | inactive | inactive |
| Cc1c2ccncc2c(C)c2c1[nH]c1ccccc12 | – | Active | inactive | Active |
| COc1ccc2c(c1)OC[C@H]1[C@@H]2C2=C(OC1(C)C)c1ccccc1C(=O)C2=O | Active | Active | inactive | inactive |
| CC1(C)OC2=C(C(=O)c3ccccc3C2=O)[C@H]2c3c(ccc4ccccc34)OC[C@H]21 | inactive | inactive | inactive | inactive |
| CC1(C)OC2=C(C(=O)c3ccccc3C2=O)[C@H]2c3cc(Br)cc(Br)c3OC[C@H]21 | Active | Active | inactive | inactive |
| C[C@H]1CC[C@H]2[C@H](C1)C1=C(OC2(C)C)c2ccccc2C(=O)C1=O | inactive | inactive | inactive | inactive |
| CC1(C)OC2=C(C(=O)C(=O)c3ccccc32)[C@@H]2c3c(ccc4ccccc34)OC[C@@H]21 | Active | Active | inactive | inactive |
| C[C@H]1CC[C@@H]2[C@@H]1C1=C(OC2(C)C)c2ccccc2C(=O)C1=O | inactive | inactive | inactive | inactive |
